For assay [1], the system named is Klebsiella pneumoniae. Kind of assay: Antibacterial activity against Klebsiella pneumoniae after 24 hrs by agar dilution method. Type of assay: functional, organism-based. The essentials:
(§1)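 MIC by agar dilution with doubling dilutions in cation-adjusted Mueller Hinton agar, 50–0.019 range, incubated in air at 35 °C for 24 h. Strains pre-grown on nutrient agar at 37 °C for 24 h, then suspended in normal saline with 0.05% Tween 20 at about 1.0–2.0 × 10⁷ cells/mL, matched to 0.5 McFarland.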

For assay [2], the system named is Enterococcus faecalis. The assay is described as follows: Antibacterial activity against Enterococcus faecalis MTCC 439 after 24 hrs by agar dilution method. Type of assay: functional. Conditions: MTCC 439, 24 h. The essentials:
as §1
Background: In agar dilution, organisms are placed on agar that contains the substance at set levels.

Assay [3] has as its system Staphylococcus aureus. The assay is described as follows: Antibacterial activity against floxacin and methicillin-resistant Staphylococcus aureus ATCC 25923 after 24 hrs by agar dilution method. The class given is functional. Conditions: ATCC 25923, 24 h.
Assay [4] has as its system Bacillus cereus. The assay is described as follows: Antibacterial activity against Bacillus cereus MTCC 430 after 24 hrs by agar dilution method. The class given is functional. Conditions: MTCC 430, 24 h. The essentials:
as §1

Assay [5] concerns Escherichia coli. Kind of assay: Antibacterial activity against Escherichia coli after 24 hrs by agar dilution method. The class given is functional, organism-based. The essentials: as §1
Assay [6] deals with Pseudomonas aeruginosa. Kind of assay: Antibacterial activity against Pseudomonas aeruginosa after 24 hrs by agar dilution method. Type of assay: functional, organism-based. The essentials: as §1
For assay [7], the system named is Streptococcus pyogenes. The assay is described as follows: Antibacterial activity against Streptococcus pyogenes after 24 hrs by agar dilution method. Type of assay: functional. The essentials: as §1
Assay [8] relates to Staphylococcus aureus. Kind of assay: Antibacterial activity against methicillin-resistant Staphylococcus aureus ATCC 70069 after 24 hrs by agar dilution method. The class given is functional. The conditions noted are these: ATCC 70069, 24 h.
The test system of assay [9] is Staphylococcus aureus. The assay is described as follows: Antibacterial activity against methicillin and vancomycin-resistant Staphylococcus aureus ATCC 29213 after 24 hrs by agar dilution method. Conditions: ATCC 29213, 24 h. The class given is functional.

Values after ≈ are worked out from the molar mass of the structure shown. Active and inactive are the calls of the source. The rule behind the calls is not given here.

As for `CC(=O)NC[C@H]1CN(c2ccc(N3CCN(C(=O)C(=O)/C=C/c4ccc(C)cc4)CC3)c(F)c2)C(=O)O1`, the result in assay [1], in assay [5] and in assay [6] was inactive. The minimum inhibitory concentration (MIC) (as a rule, the lowest concentration that inhibits growth of the organism) came to 0.04 mg/L (≈ 0.0787 µM) in assay [2]; 0.19 mg/L (≈ 0.374 µM) in assay [3]; 0.19 mg/L (≈ 0.374 µM) in assay [4]; 0.09 mg/L (≈ 0.177 µM) in [7]; 0.19 mg/L (≈ 0.374 µM) in [8]; 0.39 mg/L (≈ 0.767 µM) in assay [9].

Regarding `CC(=O)NC[C@H]1CN(c2ccc(N3CCN(C(=O)C(=O)/C=C/c4ccco4)CC3)c(F)c2)C(=O)O1`, the outcome in assay [1], in [5] and in [6] was inactive. Moreover, the minimal inhibitory concentration (MIC) in [2] came to 0.78 mg/L (≈ 1.61 µM); in assay [3], 0.39 mg/L (≈ 0.805 µM); in [4], 0.78 mg/L (≈ 1.61 µM); in assay [7], 0.78 mg/L (≈ 1.61 µM); in assay [8] it was 1.56 mg/L (≈ 3.22 µM); in [9], 3.12 mg/L (≈ 6.44 µM).

Regarding `CC(=O)NC[C@H]1CN(c2ccc(N3CCN(C(=O)C(=O)/C=C/c4cccs4)CC3)c(F)c2)C(=O)O1`, the result in assay [1], in [5] and in assay [6] was inactive. In addition, the MIC in assay [2] was 0.78 mg/L (≈ 1.56 µM); in assay [3], 0.39 mg/L (≈ 0.779 µM); in assay [4], 0.39 mg/L (≈ 0.779 µM); in [7], 0.39 mg/L (≈ 0.779 µM); in assay [8] it was 0.78 mg/L (≈ 1.56 µM); in [9], 1.56 mg/L (≈ 3.12 µM).

On to `CC(=O)NC[C@H]1CN(c2ccc(N3CCN(C(=O)C(=O)/C=C/c4ccccc4)CC3)c(F)c2)C(=O)O1`, for which the outcome in assay [1], in assay [5] and in assay [6] was inactive. Moreover, the MIC amounted to 0.78 mg/L (≈ 1.58 µM) in assay [2]; 0.78 mg/L (≈ 1.58 µM) in assay [3]; 0.39 mg/L (≈ 0.789 µM) in [4]; 0.39 mg/L (≈ 0.789 µM) in assay [7]; 0.39 mg/L (≈ 0.789 µM) in [8]; 0.78 mg/L (≈ 1.58 µM) in [9].

Consider `CC(=O)NC[C@H]1CN(c2ccc(N3CCN(C(=O)C(=O)/C=C/c4ccc(F)c(F)c4)CC3)c(F)c2)C(=O)O1`, for which the outcome in assay [1], in [5] and in assay [6] was inactive. The minimum inhibitory concentration (MIC) was 0.78 mg/L (≈ 1.47 µM) in [2]; 0.78 mg/L (≈ 1.47 µM) in [3]; 0.39 mg/L (≈ 0.735 µM) in [4]; 0.78 mg/L (≈ 1.47 µM) in [7]; 1.56 mg/L (≈ 2.94 µM) in assay [8]; 3.12 mg/L (≈ 5.88 µM) in assay [9].

In the case of `CC(=O)NC[C@H]1CN(c2ccc(N3CCN(C(=O)C(=O)/C=C/c4ccc(Cl)cc4)CC3)c(F)c2)C(=O)O1`, the outcome in [1], in [5] and in assay [6] was inactive. Further, the minimum inhibitory concentration (MIC) in assay [2] came to 0.78 mg/L (≈ 1.47 µM); in assay [3], 0.78 mg/L (≈ 1.47 µM); in assay [4] it was 0.39 mg/L (≈ 0.737 µM); in assay [7], 0.39 mg/L (≈ 0.737 µM); in assay [8], 0.78 mg/L (≈ 1.47 µM); in assay [9] it was 0.78 mg/L (≈ 1.47 µM).

Take `CN[C@H](CC(C)C)C(=O)N[C@H]1C(=O)N[C@@H](CC(N)=O)C(=O)N[C@H]2C(=O)N[C@H]3C(=O)N[C@H](C(=O)N[C@H](C(=O)O)c4cc(O)cc(O)c4-c4cc3ccc4O)[C@H](O)c3ccc(c(Cl)c3)Oc3cc2cc(c3O[C@@H]2O[C@H](CO)[C@@H](O)[C@H](O)[C@H]2O[C@H]2C[C@](C)(N)[C@H](O)[C@H](C)O2)Oc2ccc(cc2Cl)[C@H]1O` [VANCOMYCIN]: the MIC in assay [2] came out at 0.78 mg/L (≈ 0.538 µM); in assay [3] it was 0.39 mg/L (≈ 0.269 µM); in [4], 0.19 mg/L (≈ 0.131 µM); in [7], 0.39 mg/L (≈ 0.269 µM); in [8], 6.25 mg/L (≈ 4.31 µM); in assay [9] it was 1.56 mg/L (≈ 1.08 µM).

For `CC(=O)NC[C@H]1CN(c2ccc(N3CCN(C(=O)C(=O)/C=C/c4ccc(Cl)c(Cl)c4Cl)CC3)c(F)c2)C(=O)O1`, the outcome in assay [1], in assay [5] and in [6] was inactive. The MIC in [2], in assay [3], in assay [4], in [7], in assay [8] and in assay [9] was over 50 mg/L each time.

Take `CC(=O)NC[C@H]1CN(c2ccc(N3CCOCC3)c(F)c2)C(=O)O1` [LINEZOLID]: the MIC in [2] came out at 3.12 mg/L (≈ 9.25 µM); in assay [3], 1.56 mg/L (≈ 4.62 µM); in assay [4], 0.78 mg/L (≈ 2.31 µM); in assay [7], 1.56 mg/L (≈ 4.62 µM); in [8] it was 1.56 mg/L (≈ 4.62 µM); in assay [9], 3.12 mg/L (≈ 9.25 µM).

Turning to `CC(=O)NC[C@H]1CN(c2ccc(N3CCN(C(=O)C(=O)/C=C/c4ccc(F)cc4)CC3)c(F)c2)C(=O)O1`, the result in [1], in [5] and in assay [6] was inactive. Besides, the MIC in [2] was 0.78 mg/L (≈ 1.52 µM); in [3], 0.78 mg/L (≈ 1.52 µM); in assay [4], 0.39 mg/L (≈ 0.761 µM); in assay [7], 0.39 mg/L (≈ 0.761 µM); in assay [8] it was 0.78 mg/L (≈ 1.52 µM); in [9], 1.56 mg/L (≈ 3.04 µM).

`CC(=O)NC[C@H]1CN(c2ccc(N3CCN(C(=O)C(=O)/C=C/c4ccc(C(F)(F)F)cc4)CC3)c(F)c2)C(=O)O1`: the outcome in assay [1], in assay [5] and in assay [6] was inactive. Further, the MIC is 0.19 mg/L (≈ 0.338 µM) in [2]; 0.78 mg/L (≈ 1.39 µM) in assay [3]; 1.56 mg/L (≈ 2.77 µM) in assay [4]; 0.19 mg/L (≈ 0.338 µM) in assay [7]; 0.78 mg/L (≈ 1.39 µM) in assay [8]; 1.56 mg/L (≈ 2.77 µM) in [9].

With `CC(=O)NC[C@H]1CN(c2ccc(N3CCN(C(=O)C(=O)/C=C/c4ccsc4)CC3)c(F)c2)C(=O)O1`, the result in assay [1], in assay [5] and in assay [6] was inactive. The MIC amounted to 0.78 mg/L (≈ 1.56 µM) in [2]; 0.78 mg/L (≈ 1.56 µM) in assay [3]; 0.78 mg/L (≈ 1.56 µM) in assay [4]; 0.39 mg/L (≈ 0.779 µM) in assay [7]; 0.78 mg/L (≈ 1.56 µM) in assay [8]; 1.56 mg/L (≈ 3.12 µM) in [9].

The record behind these values is ChEMBL document CHEMBL1154367, “Novel 4-N-substituted aryl but-3-ene-1,2-dione derivatives of piperazinyloxazolidinones as antibacterial agents” (2009).
